ChEMBL document CHEMBL3244097, “Fluorinated retinoic acids and their analogues. 1. Synthesis and Biological activity of (4-methoxy-2,3,6-trimethylphenyl)nonatetraenoic acid analogues” (J Med Chem, 1979)

Tests used:
Mus musculus [1] = assay: Toxicity in mouse assessed as hypervitaminosis dose compound treated ip daily monday through friday in first week and monday through thursday in second week measured after 1 day of last injection; assay type: organism-based; conditions: in vivo, 24 h
In short: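 Normal mice received retinoid suspended in water containing 0.1% carboxymethylcellulose and 0.01% Triton X-100, given intraperitoneally daily Monday–Friday in week 1 and Monday–Thursday in week 2. Hypervitaminosis, taken as the measure of toxicity, was scored 1 day after the last injection.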

Mus musculus [2] = assay: Antipapilloma activity against Hart Swiss albino mouse assessed as decrease in chemically-induced papillomas compound treated ip for 5 days/week for 2 weeks; assay type: functional
In short: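 At least four doses were used. ED50, the dose giving a 50% decrease in papilloma diameter, was read from a plot of percent decrease versus log dose, fitted by least squares, with a correlation coefficient reported.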

Mus musculus [3] = assay: Antipapilloma activity against Hart Swiss albino mouse assessed as decrease in chemically-induced papillomas at 40 mg/kg, ip for 5 days/week for 2 weeks; assay type: functional; set-up: scale not given: the % may be the effect or the level left; conditions: route intraperitoneal
Mus musculus [4] = assay: Antipapilloma activity against Hart Swiss albino mouse assessed as decrease in chemically-induced papillomas at 20 mg/kg, ip for 5 days/week for 2 weeks; assay type: functional; set-up: scale not given: the % may be the effect or the level left; conditions: route intraperitoneal
Mus musculus [5] = assay: Antipapilloma activity against Hart Swiss albino mouse assessed as decrease in chemically-induced papillomas at 10 mg/kg, ip for 5 days/week for 2 weeks; assay type: functional; set-up: scale not given: the % may be the effect or the level left; conditions: route intraperitoneal
Mus musculus [6] = assay: Antipapilloma activity against Hart Swiss albino mouse assessed as decrease in chemically-induced papillomas at 5 mg/kg, ip for 5 days/week for 2 weeks; assay type: functional; set-up: scale not given: the % may be the effect or the level left; conditions: route intraperitoneal
Mus musculus [7] = assay: Antipapilloma activity against Hart Swiss albino mouse assessed as decrease in chemically-induced papillomas at 2.5 mg/kg, ip for 5 days/week for 2 weeks; assay type: functional; set-up: scale not given: the % may be the effect or the level left; conditions: route intraperitoneal
Mus musculus [8] = assay: Antipapilloma activity against Hart Swiss albino mouse assessed as decrease in chemically-induced papillomas at 1.25 mg/kg, ip for 5 days/week for 2 weeks; assay type: functional; set-up: scale not given: the % may be the effect or the level left; conditions: route intraperitoneal
Mus musculus [9] = assay: Antipapilloma activity against Hart Swiss albino mouse assessed as decrease in chemically-induced papillomas at 80 mg/kg, ip for 5 days/week for 2 weeks; assay type: functional; set-up: scale not given: the % may be the effect or the level left; conditions: route intraperitoneal
Mus musculus [10] = assay: Antipapilloma activity against Hart Swiss albino mouse assessed as decrease in chemically-induced papillomas at 600 mg/kg, ip once weekly for 2 weeks; set-up: scale not given: the % may be the effect or the level left; conditions: route intraperitoneal
Mus musculus [11] = assay: Antipapilloma activity against Hart Swiss albino mouse assessed as decrease in chemically-induced papillomas at 1000 mg/kg, ip once weekly for 2 weeks; set-up: scale not given: the % may be the effect or the level left; conditions: route intraperitoneal

Structure (SMILES)	Activity (Mus musculus [1]) [mg/kg/day]	ED50 (Mus musculus [2]) [mg/kg/day]	Activity (Mus musculus [3]) [%]	Activity (Mus musculus [4]) [%]	Activity (Mus musculus [5]) [%]	Activity (Mus musculus [6]) [%]	Activity (Mus musculus [7]) [%]	Activity (Mus musculus [8]) [%]	Activity (Mus musculus [9]) [%]	Activity (Mus musculus [10]) [%]	Activity (Mus musculus [11]) [%]
COC(=O)/C=C(C)/C=C/C(F)=C(C)/C=C/c1c(C)cc(OC)c(C)c1C	50	13.8	79	60	35	28	–	–	–	–	–
COc1cc(C)c(/C=C/C(C)=C/C=C(F)/C(C)=C/C(=O)O)c(C)c1C	25	2.7	–	–	80	63	48	34	–	–	–
CCOC(=O)/C=C(C)/C=C/C=C(C)/C=C/C1=C(C)CCCC1(C)C	50	48	36	–	–	–	–	–	47	76	85
CCOC(=O)/C=C(C)/C(F)=C/C(F)=C(C)/C=C/c1c(C)cc(OC)c(C)c1C	> 200	> 80	–	–	–	–	–	–	33	–	–
CCOC(=O)/C(F)=C(C)/C=C/C=C(C)/C=C/C1=C(C)CCCC1(C)C	100	> 20	–	40	–	–	–	–	–	–	–
CCOC(=O)/C=C(C)/C(F)=C/C=C(C)/C=C/C1=C(C)CCCC1(C)C	100	24.3	67	33	33	–	–	–	83	–	–
COC(=O)/C=C(C)/C=C/C(F)=C(C)/C=C/C1=C(C)CCCC1(C)C	200	< 80	–	–	–	–	–	–	60	–	–
CCOC(=O)/C(F)=C(C)/C=C/C=C(C)/C=C/c1c(C)cc(OC)c(C)c1C	12.5	> 10	–	–	37	–	–	–	–	–	–
CCOC(=O)/C=C(C)/C(F)=C\C=C(C)\C=C\c1c(C)cc(OC)c(C)c1C	200	80	–	–	–	–	–	–	56	–	–
COC(=O)/C=C(C)/C=C/C(F)=C(C)\C=C\c1c(C)cc(OC)c(C)c1C	200	> 80	–	–	–	–	–	–	17	–	–
COC(=O)/C=C(C)/C=C/C=C(C)/C(F)=C/c1c(C)cc(OC)c(C)c1C	> 200	> 80	–	–	–	–	–	–	3	–	–
CCOC(=O)/C=C(C)/C=C/C=C(C)/C=C(\F)c1c(C)cc(OC)c(C)c1C	–	> 40	40	–	–	–	–	–	–	–	–
CCOC(=O)/C=C(C)/C=C/C=C(C)/C=C(/F)c1c(C)cc(OC)c(C)c1C	–	> 40	26	–	–	–	–	–	–	–	–
CCOC(=O)/C(F)=C(C)/C(F)=C/C=C(C)/C=C/c1c(C)cc(OC)c(C)c1C	> 200	> 80	–	–	–	–	–	–	17	–	–
CCOC(=O)/C(F)=C(C)/C=C/C(F)=C(C)/C=C/c1c(C)cc(OC)c(C)c1C	> 200	> 80	–	–	–	–	–	–	35	–	–
CCOC(=O)\C=C(/C=C/C=C(C)/C=C/c1c(C)cc(OC)c(C)c1C)C(F)(F)F	> 200	> 80	–	–	–	–	–	–	-2	–	–
COC(=O)/C=C(C)/C=C/C=C(\C=C\c1c(C)cc(OC)c(C)c1C)C(F)(F)F	> 200	> 80	–	–	–	–	–	–	25	–	–
COc1cc(C)c(/C=C/C(C)=C(F)/C=C/C(C)=C/C(=O)O)c(C)c1C	50	7.1	–	87	54	30	28	–	–	–	–
CCNC(=O)/C=C(C)/C(F)=C/C=C(C)/C=C/c1c(C)cc(OC)c(C)c1C	50	< 10	–	67	73	–	–	–	–	–	–
CCNC(=O)/C=C(C)/C=C/C(F)=C(C)/C=C/c1c(C)cc(OC)c(C)c1C	200	80	–	–	–	–	–	–	53	–	–
CCOC(=O)/C=C(C)/C(F)=C/C=C(C)/C=C/c1c(C)cc(OC)c(C)c1C	50	4	69	62	76	43	–	–	82	–	–
COC(=O)/C=C(C)/C=C(F)/C=C(C)/C=C/c1c(C)cc(OC)c(C)c1C (mixture of isomers)	> 200	> 80	–	–	–	–	–	–	25	–	–
COc1cc(C)c(/C=C/C(C)=C/C=C/C(C)=C/C(=O)O)c(C)c1C [ACITRETIN]	100	12.5	90	66	43	18	–	–	–	–	–
CCOC(=O)/C=C(C)/C=C/C=C(C)/C=C/c1c(C)cc(OC)c(C)c1C [ETRETINATE]	100	80	33	29	9	–	–	–	47	–	–
CCNC(=O)/C=C(C)/C=C/C=C(C)/C=C/c1c(C)cc(OC)c(C)c1C [MOTRETINIDE]	50	19.2	73.8	54	23	11	–	–	–	–	–
